These results are taken from ChEMBL document CHEMBL1151224, “Geranylgeraniol-type diterpenoids, boletinins A-J, from Boletinus cavipes as inhibitors of superoxide anion generation in macrophage cells” (J Nat Prod, 2004).

The test system of series [1] is Macrophage. Kind of series: Radical scavenging activity in CD mouse macrophages assessed as inhibition of superoxide anion generation at 25 uM relative to control. The class given is functional. The procedure, abridged:
(§1)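 Superoxide anion (O2•-) generation was measured in macrophage cells stimulated with the tumor promoter 12-O-tetradecanoylphorbol-13-acetate (TPA), and test samples were evaluated for suppression of this TPA-induced generation.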

The subject of series [2] is Macrophage. The series can be described thus: Radical scavenging activity in CD mouse macrophages assessed as inhibition of superoxide anion generation at 50 uM relative to control. It counts as functional. The procedure, abridged: as §1
Series [3] is described as follows: Cytotoxicity against CD mouse macrophages assessed as cell viability at 50 uM by trypan blue exclusion test. The class given is cell-based, Macrophage. The settings on record: read-out: Activity.
Series [4] concerns the target T1, Xanthine dehydrogenase/oxidase (Homo sapiens, UniProt P47989). Kind of series: Inhibition of XOD at 25 uM relative to control.
Series [5] deals with T1, Xanthine dehydrogenase/oxidase. Kind of series: Inhibition of XOD at 125 uM relative to control.

By inhibition is commonly meant the percentage by which the read-out fell short of the control.

T1 sequence (P47989 whole entry): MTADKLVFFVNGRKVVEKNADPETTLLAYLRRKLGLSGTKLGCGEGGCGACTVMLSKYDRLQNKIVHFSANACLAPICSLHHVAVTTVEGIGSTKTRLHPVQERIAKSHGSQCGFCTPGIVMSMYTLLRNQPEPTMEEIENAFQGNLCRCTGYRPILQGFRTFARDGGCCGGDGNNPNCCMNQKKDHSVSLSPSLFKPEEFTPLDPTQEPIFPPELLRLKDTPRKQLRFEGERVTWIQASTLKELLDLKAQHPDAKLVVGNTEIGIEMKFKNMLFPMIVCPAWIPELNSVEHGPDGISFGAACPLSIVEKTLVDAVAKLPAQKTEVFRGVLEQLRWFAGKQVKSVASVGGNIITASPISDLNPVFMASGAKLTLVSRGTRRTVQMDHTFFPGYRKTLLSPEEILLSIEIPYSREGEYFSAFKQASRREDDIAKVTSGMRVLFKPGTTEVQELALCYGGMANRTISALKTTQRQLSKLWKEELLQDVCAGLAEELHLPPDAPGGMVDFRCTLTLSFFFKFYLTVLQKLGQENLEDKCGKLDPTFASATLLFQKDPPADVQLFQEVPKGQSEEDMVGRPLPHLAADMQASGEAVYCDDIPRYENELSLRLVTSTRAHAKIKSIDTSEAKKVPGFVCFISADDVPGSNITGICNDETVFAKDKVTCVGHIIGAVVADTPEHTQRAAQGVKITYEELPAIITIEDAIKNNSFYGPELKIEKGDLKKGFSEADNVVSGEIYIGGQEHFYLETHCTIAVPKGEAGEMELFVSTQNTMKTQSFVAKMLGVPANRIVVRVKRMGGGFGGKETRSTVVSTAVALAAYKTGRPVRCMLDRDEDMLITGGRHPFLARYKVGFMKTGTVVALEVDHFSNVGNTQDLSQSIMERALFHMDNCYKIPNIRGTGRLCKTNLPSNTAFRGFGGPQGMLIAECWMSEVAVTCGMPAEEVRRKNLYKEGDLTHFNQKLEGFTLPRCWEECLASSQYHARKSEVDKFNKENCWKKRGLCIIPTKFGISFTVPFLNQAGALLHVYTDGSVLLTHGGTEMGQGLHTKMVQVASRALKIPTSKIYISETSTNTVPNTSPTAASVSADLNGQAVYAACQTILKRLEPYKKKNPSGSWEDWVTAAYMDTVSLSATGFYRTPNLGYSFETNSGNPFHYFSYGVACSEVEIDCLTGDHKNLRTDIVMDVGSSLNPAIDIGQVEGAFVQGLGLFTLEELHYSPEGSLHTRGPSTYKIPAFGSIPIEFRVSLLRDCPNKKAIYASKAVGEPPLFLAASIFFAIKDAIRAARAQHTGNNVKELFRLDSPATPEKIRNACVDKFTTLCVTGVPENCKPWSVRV

As to `O=c1c(O)c(-c2ccc(O)c(O)c2)oc2cc(O)cc(O)c12` [QUERCETIN], the inhibition at 25 µM in the series on Macrophage [1] was 19%; in series [4], 31%. For the same molecule, in the series with Macrophage [2], the inhibition at 50 µM came out at 28%. Moreover, the viability at 50 µM in series [3] amounted to 101%. Testing at 125 µM in series [5] gave an inhibition of 72%.
